Test results published in ChEMBL document CHEMBL1177726, “Amphiphilic amide nitrones: a new class of protective agents acting as modifiers of mitochondrial metabolism” (J Med Chem, 2010).
Converted amounts (≈) assume the structure as drawn. The source made the active and inactive calls. The calls are words filed in the database; no cut-off is given here.

Key:
[1] = Inhibition of doxorubicin-induced cell death in Sprague-Dawley rat primary mixed cortical cells at 10 uM after 24 hrs by trypan blue absorbance assay; type: functional
Summary of the method: (§1)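 Mixed cortical cultures from E15 rat embryos were exposed for 24 h to H2O2, peroxynitrite or doxorubicin (200 μM), with nitrone (10 μM) added at the same time. Cell death was measured by trypan blue absorbance at 590 nm and expressed as % inhibition. Mean ± SEM, N = 10; ANOVA with Bonferroni t test against vehicle.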

Rotifers [2] = test: Protection against doxorubicin-induced toxicity in Rotifers assessed as viability at 10 uM after 24 hrs; type: functional, Rotifera
Summary of the method: (§2)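 Individually housed Philodina rotifers were exposed for 24 h to H2O2 or doxorubicin (200 μM), with nitrone (10 μM) added at the same time. Read-out was % viable animals. Vehicle controls came from the same stock culture and were run in parallel. Mean ± SEM, N = 10; ANOVA with Bonferroni t test.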

[3] = Inhibition of peroxynitrite-induced cell death in Sprague-Dawley rat primary mixed cortical cells at 10 uM after 24 hrs by trypan blue absorbance assay; type: functional; summary of the method: as §1
[4] = Antioxidant activity assessed as reduction of ABTS radical measured for 30 mins; type: functional
Summary of the method: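 ABTS cation radical at 105 μM final, test compound at 0.5 mM final, DMSO vehicle at 2.5% final in controls. The reaction is started by adding the nitrone, and loss of radical is followed at 420 nm every minute for 30 min. Results are reduced ABTS•+ per 30 min as mean ± SEM, N = 10, compared with vehicle by ANOVA with Bonferroni t test.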

[5] = Antioxidant activity assessed as ABTS radical scavenging activity assessed as burstlike formation of intensely green colored ABTS radical measured for 30 mins; type: functional
Summary of the method: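 Fenton-initiated ABTS cation radical formation: water, ABTS (1 mM stock), FeSO4 (0.5 mM stock), test compound (1 mM stock in DMSO), reaction started with H2O2 (10 mM stock). Absorbance read at 420 nm every minute over 30 min. Controls got DMSO vehicle, 10% final. Scavenging is seen as suppression of time-dependent radical formation.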

Rotifers [6] = test: Protection against hydrogen peroxide-induced toxicity in Rotifers assessed as viability at 10 uM after 24 hrs; type: functional, Rotifera; summary of the method: as §2
[7] = Inhibition of hydrogen peroxide-induced cell death in Sprague-Dawley rat primary mixed cortical cells at 10 uM after 24 hrs by trypan blue absorbance assay; type: functional; summary of the method: as §1
[8] = Solubility in water; type: physicochemical
[9] = Critical micellar concentration of the compound; type: physicochemical
Summary of the method: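 Nitrone solutions in ultrapure water were measured at 25 C by the Wilhelmy plate method with a tensiometer. The cmc was taken as the breakpoint of the plot of surface tension against log concentration.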

[10] = Lipophilicity, log K in methanol-water mixture by HPLC; type: physicochemical
Summary of the method: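 Nitrones in methanol (1.0 mg/mL) were run by reverse-phase C18 HPLC, eluted with MeOH/water from 9:1 to 7:3 v/v at 0.8 mL/min. Retention values were extrapolated to 100% aqueous to give log k'W.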

Rattus norvegicus [11] = species: Rattus norvegicus; test: Induction of Electron transport protein complex 1 in Sprague-Dawley rat cortical mitochondria assessed as reduction of ferric cyanide at 10 uM after 30 mins
Summary of the method: (§3)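 Submitochondrial particles from rat cortical mitochondria were preincubated 30 min with nitrone (10 μM), dopamine, or both. Ferricyanide reduction was then followed from the 440 minus 490 nm difference in the presence of antimycin A and azide at 37.5 C, as a read-out of iron-sulfur cluster N2 activity. Activity is given as nmol/mg protein/min, mean ± SEM, N = 10.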

Rattus norvegicus [12] = species: Rattus norvegicus; test: Induction of Electron transport protein complex 1 in Sprague-Dawley rat cortical mitochondria assessed as reduction of ferric cyanide at 10 uM after 30 mins in presence of EPBNAH
Rattus norvegicus [13] = species: Rattus norvegicus; test: Restoration of FCCP-induced decrease of mitochondrial membrane potential in Sprague-Dawley rat forebrain mitochondria at 0.8 uM treated 15 mins before FCCP challenge measured after 30 mins by rhodamine 123 fluorescence assay; type: functional
Summary of the method: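 Rat forebrain mitochondria respired on 6 mM glutamate/malate at 37.5 C with nitrone. FCCP (0.2 μM) was added at 15 min to partly collapse the potential, and rhodamine 123 fluorescence quenching was recorded directly at 30 min. Potential was calculated by the Scaduto and Grotyohann method. Mean ± SEM of at least four preparations.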

Rattus norvegicus [14] = species: Rattus norvegicus; test: Inhibition of rotenone-induced electron leakage in Sprague-Dawley rat forebrain mitochondria assessed as NBT reduction at 0.8 uM after 30 mins; type: functional
Summary of the method: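 Forebrain mitochondria from 3-month-old rats, in Tris-KCl phosphate medium at pH 7.4, respired on 6 mM glutamate and 6 mM malate at 37.5 C with nitrone for 30 min. NBT reduction was run with 3 μM rotenone and 3 mM azide, and the formazan was then extracted and measured. Mean ± SEM of at least four independent preparations.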

Rattus norvegicus [15] = species: Rattus norvegicus; test: Induction of Electron transport protein complex 1 in Sprague-Dawley rat cortical mitochondria assessed as reduction of ferric cyanide at 10 uM after 30 mins in presence of dopamine; summary of the method: as §3
Rattus norvegicus [16] = species: Rattus norvegicus; test: Inhibition of water soluble peroxide formation in Sprague-Dawley rat forebrain mitochondria at 0.8 uM after 30 mins by FOX assay; type: functional
Summary of the method: (§4)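 Rat forebrain mitochondria respired on 6 mM glutamate/malate with nitrone at 37.5 C for 30 min, then were put on ice and homogenized in H2SO4. The supernatant was mixed with FeSO4, xylenol orange and sorbitol at 0.07 M H2SO4, held 30 min at 25 C in the dark, and read at 570 nm. Mean ± SEM of at least four independent preparations.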

Rotifers [17] = test: Inhibition of water soluble peroxide formation in Rotifers cultures; type: functional, organism-based; details: Rotifera; TDE = time-dependent effect
Rattus norvegicus [18] = species: Rattus norvegicus; test: Inhibition of water soluble peroxide formation in Sprague-Dawley rat forebrain mitochondria at 0.4 uM after 30 mins by FOX assay; type: functional; summary of the method: as §4

Row | Compound | inhibition at 10 µM [1] [%] | Activity (Rotifers [2]) [%] | inhibition at 10 µM [3] [%] | Activity [4] [nmol] | Activity [5] [nmol] | Activity (Rotifers [6]) [%] | inhibition at 10 µM [7] [%] | solubility [8] [mg/mL] | CMC [9] [mM] | logKw [10] | Activity (Rattus norvegicus [11]) [nmol/mg/min] | Activity (Rattus norvegicus [12]) [nmol/mg/min] | Activity (Rattus norvegicus [13]) | inhibition (Rattus norvegicus [14]) | Activity (Rattus norvegicus [15]) [nmol/mg/min] | inhibition (Rattus norvegicus [16]) [%] | inhibition (Rotifers [17]) | inhibition (Rattus norvegicus [18]) [%]
1 | CC(C)(CNC(=O)[C@H](O)[C@H](O)[C@H](O[C@@H]1O[C@H](CO)[C@H](O)[C@H](O)[C@H]1O)[C@@H](O)CO)/[N+]([O-])=C/c1ccc(CNC(=O)CCC(F)(F)C(F)(F)C(F)(F)C(F)(F)C(F)(F)C(F)(F)F)cc1 | 32.8 | 46.7 | 30.3 | 42.6 | 90.7 | 30.1 | 42.6 | 270 (≈ 289 mM) | 0.18 | 4.71 | – | – | – | – | – | – | – | –
2 | CCCCCCCC(=O)NCc1ccc(/C=[N+](\[O-])C(C)(C)CNC(=O)[C@H](O)[C@H](O)[C@H](O[C@@H]2O[C@H](CO)[C@H](O)[C@H](O)[C@H]2O)[C@@H](O)CO)cc1 | 93 | 96.5 | 90.1 | 49.1 | 96.8 | 87.6 | 93 | 530 (≈ 771 mM) | – | 2.86 | 124 | 31 | Active | Active | 110 | 80 | tde | –
3 | CC(C)(C)/[N+]([O-])=C/c1ccccc1 | 24.2 | 18.7 | 20.6 | – | – | 25.6 | 25 | – | – | 1.62 | 107 | 13 | – | – | 60 | – | – | –
4 | CC(C)(CNC(=O)CCC(F)(F)C(F)(F)C(F)(F)C(F)(F)C(F)(F)C(F)(F)F)/[N+]([O-])=C/c1ccc(CNC(=O)[C@H](O)[C@H](O)[C@H](O[C@@H]2O[C@H](CO)[C@H](O)[C@H](O)[C@H]2O)[C@@H](O)CO)cc1 | 34.9 | 30.6 | 40.1 | – | – | 40.6 | 63.4 | – | 0.213 | – | – | – | – | – | – | – | – | –
5 | CCCCCCCC(=O)NCC(C)(C)/[N+]([O-])=C/c1ccc(CNC(=O)[C@H](O)[C@H](O)[C@H](O[C@@H]2O[C@H](CO)[C@H](O)[C@H](O)[C@H]2O)[C@@H](O)CO)cc1 | 82 | 85.8 | 61 | – | – | 83 | 81 | 515 (≈ 749 mM) | – | – | 116 | 19 | – | Active | 79 | 20 | tde | 10
